According to BindingDB's records for doi:10.1021/acs.jmedchem.1c00739 (2021):

Target: Protein kinase C alpha type (Homo sapiens, UniProt P17252)
Assay: Displacement of [3H]-PDBu from recombinant human PKCalpha at 30 uM by scintillation counter method relative to control
In short: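 Competition of 2 nM [3H]PDBu by test ligand at a single fixed concentration (value in line); 50 mM Tris-HCl pH 7.4, 100 μg/mL porcine brain phosphatidylserine, 5 mg/mL bovine IgG, 0.003% Tx-100, 20 ng/tube enzyme; 0.1 mM Ca2+ for PKCα, 1 mM EGTA for PKCε. 5 min at 37 °C, PEG precipitation, bound and free counted separately; nonspecific with 10 μM cold PDBu; triplicates.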

Cc1ccc(-c2cn(CC3(CO)C/C(=C\CC(CC(C)C)CC(C)C)C(=O)O3)nn2)cc1 (stereo unspecified)
Inhibition: 21%
